Sampled rows, rich in hits. Any-hit rate of the full collection: about 5.8%.
PTK2B oligo ant: antagonists of Pyk2 self-association, primary screen, Q293 cells, FERM NanoBiT luminescence, HTS. z-score (the deposit names both 25 µM and 10 µM). 0.83% of 99,000 active. Protein-tyrosine kinase 2-beta (Homo sapiens), Q14289. stronger effect = lower value. AID 1347419, 2020;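 active = Z-score of -3 or lower, scaled per plate to the spread of control and sample wells; inactive = z-score above -3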;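 also: negative z-score means lost luminescence so less FERM oligomerization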
PLK1 PBD inh: Plk1 polo box domain binding inhibitors, primary screen, biochemical, fluorescence polarization; Serine/threonine-protein kinase PLK1 (Homo sapiens), P53350; Plk1 PBD phosphopeptide binding; inhibition, %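 (tested at about 20 µM)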; 0.13% of 97,000 active; AID 693, 2007; in the data active = inhibition above about 34%, passing the limit was not always enough
FAK blocker: FAK kinase inhibitors, primary screen, biochemical; biochemical FAK kinase activity assay; inhibition, %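 (tested at 7 µM)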; 0.84% of 97,000 active; AID 727, 2007; in the data active = inhibition above about 19%;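 also: 0% = DMSO and 100% = reference compound high control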
Target sequence (Q05397 whole entry, looked up): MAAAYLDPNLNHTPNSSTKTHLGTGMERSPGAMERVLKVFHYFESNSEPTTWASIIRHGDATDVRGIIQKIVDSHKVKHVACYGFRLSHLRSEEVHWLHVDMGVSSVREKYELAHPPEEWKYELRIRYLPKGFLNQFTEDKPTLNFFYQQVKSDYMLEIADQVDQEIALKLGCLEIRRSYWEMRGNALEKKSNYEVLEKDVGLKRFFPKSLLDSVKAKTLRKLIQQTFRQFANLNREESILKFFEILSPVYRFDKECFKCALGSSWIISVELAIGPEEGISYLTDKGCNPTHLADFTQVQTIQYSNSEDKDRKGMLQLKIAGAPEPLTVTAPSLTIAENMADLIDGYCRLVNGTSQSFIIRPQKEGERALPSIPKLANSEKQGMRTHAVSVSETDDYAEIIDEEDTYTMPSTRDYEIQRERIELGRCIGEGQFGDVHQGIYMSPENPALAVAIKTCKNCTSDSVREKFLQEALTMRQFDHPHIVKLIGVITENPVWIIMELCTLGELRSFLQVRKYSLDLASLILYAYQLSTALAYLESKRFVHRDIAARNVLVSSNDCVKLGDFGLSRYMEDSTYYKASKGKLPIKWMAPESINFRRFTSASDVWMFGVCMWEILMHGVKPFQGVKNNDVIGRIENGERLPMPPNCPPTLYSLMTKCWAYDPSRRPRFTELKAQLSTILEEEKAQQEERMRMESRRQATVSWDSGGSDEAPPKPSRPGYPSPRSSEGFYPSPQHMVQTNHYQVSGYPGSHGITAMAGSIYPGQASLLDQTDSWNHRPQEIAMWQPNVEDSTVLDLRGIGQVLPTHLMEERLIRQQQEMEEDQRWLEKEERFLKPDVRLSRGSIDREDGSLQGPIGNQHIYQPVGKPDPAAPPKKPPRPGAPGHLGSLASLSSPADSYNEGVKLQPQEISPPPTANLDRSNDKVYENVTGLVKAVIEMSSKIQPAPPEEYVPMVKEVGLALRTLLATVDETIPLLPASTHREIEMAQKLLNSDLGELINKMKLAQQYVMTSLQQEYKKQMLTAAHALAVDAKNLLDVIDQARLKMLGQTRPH
Rev-RRE block: HIV-1 Rev-RRE binding inhibitors, primary screen, biochemical, FRET, protein-RNA interaction; P05866; Rev peptide-RRE RNA binding; inhibition, % at 8 µM; 0.79% of 97,000 active; AID 704, 2007;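 active = inhibition above the screen-wide mean plus 3 SD, cut at about 35% in these data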;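 also: 0% = median DMSO wells and 100% = median Neomycin B control wells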
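Test system – labelled RRE RNA duplex and labelled Rev peptide · Reagent – labelled Rev peptide · Doses – one concentration, 8 µM nominal · Incubation – 5 + 15 min at 25 °C · Signal – FRET fluorescence readout · Read-out basis – % inhibition of FRET ratio versus controls · Control set – DMSO wells as 0% and neomycin B wells as 100% inhibition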
PLK1 kinase inh: human PLK1 kinase inhibitors, primary screen, biochemical, TR-FRET. Serine/threonine-protein kinase PLK1 (Homo sapiens), P53350. recombinant PLK1 kinase, TR-FRET peptide phosphorylation. inhibition, % at 10 µM. 0.53% of 97,000 active;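 active = inhibition of 50% or more in the single-concentration screen; inactive = inhibition below 50%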;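 also: 0% = DMSO max control and 100% = H-89 dihydrochloride min control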
Cav3 T inh: Cav3.2 calcium influx blockers – cell-based, Fluo-4 calcium fluorescence, FDSS, MLSMR library, primary screen; B-score at 10 µM; Cav3.2-expressing cells; stronger effect = lower value; 4% of 100,000 active;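 active = single-dose well whose peak fluorescence ratio is a statistical outlier from its plate by either plate-standardised score or position-corrected B-score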
* hit, by the source's call; . = not tested or not shown; [ ] = dose if it differs, or a comment.

SMILES	PTK2B oligo ant	PLK1 PBD inh	FAK blocker	Rev-RRE block	PLK1 kinase inh	Cav3 T inh
Cc1ccc(C)c(S(=O)(=O)C(C#N)c2nc3ccccc3nc2N2CC(C)OC(C)C2)c1 (stereo unspecified)	-0.21	-4	-7	5	-15	-5.7*
Nc1c(C(=O)Nc2nccs2)sc2nc(-c3cccs3)cc(C(F)(F)F)c12	0.64	-10	-1	104*[fluorescence artefact?]	-37	.
CC(NC(=O)CSc1nc2sc3c(c2c(=O)n1-c1ccccc1)CCCC3)c1ccccc1 (stereo unspecified)	-1.9	22	1	2	-14	-6.5*
O=C(Nc1ccc(O)cc1)c1ccc(C(=O)c2ccccc2)o1	-3.2*	6	-3	5	-16	-0.31
C/C=C1\COC(C(=O)NCc2cccc(OC)c2OC)(C(F)(F)F)C=C1C=C1CCCCC1 (stereo unspecified)	.	.	.	.	.	-4.2*
CCN(CC)c1ccc(/C=C(/C#N)c2nc3ccc(C)cc3[nH]2)c(OC(C)C)c1	-3.1*	-192	3	138*[fluorescence artefact?]	-67	-5.5*
c1ccc2c(c1)OCC(c1csc3ncnc(N4CCCC4)c13)O2 (stereo unspecified)	-1.1	-9	1	2	-6	-5.1*
Cc1ccc(C)c(NC(=O)CSc2nnc(-c3ccccc3C)o2)c1	0.48	-30	0	15	-11	-5.5*
O=C(CSc1nnc(-c2ccccn2)n1Cc1ccco1)c1ccc(Cl)cc1	-0.55	-12	-5	8	-10	-5*
COc1ccc(-c2cc(-c3cc(OC)ccc3O)[nH]n2)cc1	-2.1	1	-1	11	-1	-4.5*
CCS(=O)(=O)NCCc1csc(C)n1	-0.03	3	-4	3	1	0.71
COc1cc(/C=N/N(C)c2ccccc2)cc(Cl)c1O	-3*	-17	-1	2	2	0.99
CCOC(=O)C1=C(CSc2nc(-c3ccccc3)ccc2C#N)OC(N)=C(C#N)C1c1cccnc1 (stereo unspecified)	-1.4	-31	0	37*	-10	.
Nc1c(C(=O)NCC2CCCO2)c2nc3ccccc3nc2n1-c1ccccc1 (stereo unspecified)	0	10	7	7	-15	-5.6*
O=[N+]([O-])c1ccc2nccn2c1	1.3	14	-4	11	-1	1.1
C/C=C1\C(OC2OC(CO)C(O)C(O)C2O)OC=C(C(=O)OC)C1CC(=O)OCC1C(C)C(OC(=O)CC2C(C(=O)OC)=COC(OC3OC(CO)C(O)C(O)C3O)/C2=C\C)CC1C(CO)CO (stereo unspecified)	.	.	.	.	.	-0.54
Cc1cc(C)nc(N/N=C/C(Cl)=C/c2ccccc2)n1	-0.16	2	0	2	-11	0.44
COc1ccc(C2C(C#N)=C(N)Oc3cc(C)n(Cc4ccncc4)c(=O)c32)cc1 (stereo unspecified)	-0.13	7	0	0	-5	2.2
O=C(COC(=O)c1ccc(N2CCCC2=O)cc1)NCc1ccco1	-0.46	.	.	.	.	0.64
CCN1CCc2nc(NC(=O)c3ccc4c(c3)OCCO4)sc2C1	0.11	-30	3	36*	-15	-0.79
CC1(C(=O)N2CC3(CC(c4cccc([N+](=O)[O-])c4)=NO3)C[C@H]2C(=O)NCC(N)=O)CC1 (stereo partly specified)	.	-24	-3	6	-7	-0.15
CC1CCN(c2nc3c(c(=O)n(C)c(=O)n3C)n2CCSc2nc3ccccc3s2)CC1	-1	-19	-3	-2	-2	-1.3
CS(=O)(=O)Nc1ccc(C(=O)N2CCN(c3ccccc3)CC2)cc1	-0.08	3	6	8	-2	0.38
CCOc1ccc(S(=O)(=O)Nc2ccccc2C(=O)NCc2ccco2)cc1	-0.3	-23	-1	2	-8	-1
CN1CCN(c2ccc([N+](=O)[O-])cc2/C=N/NC(=O)c2ccc(F)cc2)CC1	0.45	29	12	2	-8	.
SMILES	PTK2B oligo ant	PLK1 PBD inh	FAK blocker	Rev-RRE block	PLK1 kinase inh	Cav3 T inh
CC(OC(=O)c1nsc(Cl)c1Cl)C(=O)NC(C)(C)C (stereo unspecified)	1.5	1	-2	0	-2	0.94
O=C(c1ccccc1)N1CCN2C(=O)c3ccccc3C12c1ccc(Cl)cc1 (stereo unspecified)	-1.5	-8	-1	9	-14	-8.4*
COc1ccc(N(C(=O)Cn2cnc3ccccc32)C(C(=O)NC2CCCCC2)c2ccccc2)cc1 (stereo unspecified)	0.47	-5	-2	1	0	-3.5*
CCOC(=O)N1CCN(c2cc(NCCC(=O)O)c3c4c(onc24)-c2ccccc2C3=O)CC1	-0.49	.	.	.	.	.
Cc1ccc2c(CN3CCN(CCO)CC3)cc(=O)oc2c1C	-3.5*	13	3	-2	-4	0.33
N#CCSc1nc2c(c(=O)n1Cc1ccco1)C1(CCCC1)Cc1ccccc1-2	-1	-5	0	10	-9	-6.2*
O=C(NCC1CCCO1)c1onc(CSc2cccc3ccccc23)c1C(=O)O (stereo unspecified)	.	7	-3	0	-21	-0.85
CCn1cc(SCC(=O)NCc2ccc3c(c2)OCO3)c2ccccc21	.	.	.	.	.	-3.9*
O=C(OCc1c(Cl)nc2sccn12)c1cc2c(s1)CCCC2	1.3	20	-4	7	4	0.061
COc1ccccc1Nc1ncccc1C(=O)NCc1ccccc1	-1.8	12	1	13	-12	0.66
CCOc1ccc2noc3c2c1C(=O)c1ccccc1-3	-1	39	16	133*[fluorescence artefact?]	-17	-5.7*
Cc1ccc(C(=O)COc2ccccc2C(=O)Nc2ccccc2)cc1	-0.7	-17	-7	11	-10	-0.97
O=S(=O)(CCSc1nc2ccccc2o1)c1nc2ccccc2s1	-3.1*	-15	-1	-2	-4	-1.3
CSc1ccc(C2C(C#N)=C(N)Oc3c2ccc(=O)c2c(C)oc(C)c32)cc1 (stereo unspecified)	-0.77	-46	-2	43*	0	-1.5
O=C(N/N=C/c1ccco1)c1cc(-c2ccc3ccccc3c2)n[nH]1	-0.25	4	-2	13	-4	.
COc1cc2c(c(OC)c1CC=C(C)C)C[C@H](c1ccc(O)cc1O)CO2	.	.	.	.	.	-0.45
O=C(Cc1ccc(-n2cccc2)cc1)NCc1cccs1	-0.14	11	4	0	-4	-1.6
CCOc1ccc(CSC(=N)N)cc1[N+](=O)[O-]	3.1	-13	-1	8	5	.
N#CC1=C2Nc3ccccc3N2C(=O)NC1(c1ccccc1)C(F)(F)F (stereo unspecified)	-3.1*	15	-1	13	-9	-0.95

Source: PubChem BioAssay
